In experiment [1] the target is GABA-A receptor; anion channel. In words: Displacing potential to [3H]diazepam binding to benzodiazepine receptor in Wistar rat cerebral cortex. The class given is tissue-based.
Experiment [2] has as its system Mus musculus. The experiment is described as follows: Inverse agonist activity was evaluated by potentiation of the pentylenetetrazole (PTZ) (90 mg/kg) induced convulsions. It counts as functional. A digest of the protocol: (§1)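 Male mice, groups of 8–16, given test compound iv and immediately challenged with subconvulsive PTZ (75 or 90 mg/kg sc). Tonic convulsions and death recorded over 2 h; dose producing effect in 50% derived by probit method with 95% confidence limits, or percentage of animals affected at a single dose.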

Experiment [3] deals with Mus musculus. In words: Inverse agonist activity was evaluated by potentiation of the pentylenetetrazole (PTZ) (75 mg/kg) induced convulsions. It counts as functional. The method, boiled down:
as §1

Experiment [4] is filed under the species Mus musculus. In words: Agonist activity was evaluated by inhibition of the PTZ-induced convulsions at a PTZ dose of 125 mg/ kg. The class given is functional. The conditions noted are these: PTZ 125 mg/kg. A digest of the protocol: (§2)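 Male mice, groups of 8–16; test compound given iv, then immediately PTZ 125 mg/kg sc (convulsive dose). Endpoint: prevention of tonic convulsions and death over 2 h; dose protecting 50% computed by probit method with 95% confidence limits; partial activity given as percentage of animals affected at a stated dose.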

Experiment [5] deals with Mus musculus. The experiment is described as follows: Inverse agonist activity was evaluated by potentiation of the pentylenetetrazole (PTZ) (75 mg/kg) induced convulsions; inactive to 10. It counts as functional, organism-based. A digest of the protocol:
as §1

Experiment [6] relates to Mus musculus. The experiment is described as follows: Inhibition to produce tonic convulsions and death in mice after administration of 10 mg/kg intravenously. The class given is functional. The conditions noted are these: route intravenous. The method, boiled down: (§3)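 Proconvulsant (inverse agonist) assay in groups of 8–16 male mice. Each mouse received the compound iv and was immediately challenged with a sub-convulsive dose of pentylenetetrazole sc, either 75 or 90 mg/kg. Animals were watched for 2 h for tonic convulsions and death. The value is the percentage of animals affected at the stated dose.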

The species entered for experiment [7] is Mus musculus. In words: Agonist activity was evaluated by inhibition of the PTZ-induced convulsions at a PTZ dose of 125 mg/ kg; inactive to 10. Set-up: dose 125 mg/ kg. The class given is functional, organism-based. The method, boiled down:
as §2

The test system of experiment [8] is Mus musculus. The experiment is described as follows: Inverse agonist activity was evaluated by potentiation of the pentylenetetrazole (PTZ) (90 mg/kg) induced convulsions; inactive to 10. It counts as functional, organism-based. The method, boiled down:
as §1

For experiment [9], the system named is Mus musculus. In words: Inhibition of tonic convulsions and death in mice after administration of 2.5 mg/kg of compound intravenously. It counts as functional. The following applies: route intravenous. The method, boiled down:
as §3

Active and inactive are the calls of the source. The rule behind the calls is not given here.

With `Cc1ccc2c(c1)ncc1c(=O)n(-c3csc(C)c3)[nH]c12`, the Ki in experiment [1] is 0.32 nM. Moreover, the figures for the ED50 in the experiment on Mus musculus [2] and in the experiment on Mus musculus [3] were 0.13 mg/kg and 0.47 mg/kg, respectively.

The compound `CCCc1csc(-n2[nH]c3c(cnc4cc(C)ccc43)c2=O)c1` gave a Ki in [1] of 1.01 nM. Further, the ED50 in the experiment filed under Mus musculus [4] was found to be 3.54 mg/kg.

With `CCc1cc(-n2[nH]c3c(cnc4cc(C)ccc43)c2=O)cs1`, in the experiment on Mus musculus [5], the ED50 result was “inactive”. 10 mg/kg produced 50% inhibition in vivo with Mus musculus [6]. The Ki in experiment [1] worked out at 0.41 nM.

For the compound `CCCc1cc(-n2[nH]c3c(cnc4cc(C)ccc43)c2=O)cs1`, the Ki in [1] stood at 1.04 nM. For the same compound, the ED50 result in the experiment filed under Mus musculus [7] and in the experiment with Mus musculus [8] was “inactive” in each case.

`CCCCc1ccc(-n2[nH]c3c(cnc4cc(C)ccc43)c2=O)s1` yielded a Ki in [1] of 1.48 nM. The 50% effect level in the experiment filed under Mus musculus [4] (ED50) was put at a dose of 0.22 mg/kg.

Consider `CCc1csc(-n2[nH]c3c(cnc4cc(C)ccc43)c2=O)c1`, for which the Ki in [1] amounted to 0.6 nM. The same compound returned an ED50 in the experiment filed under Mus musculus [4] of 5.15 mg/kg.

The compound `Cc1ccc2c(c1)ncc1c(=O)n(-c3cccs3)[nH]c12` returned a Ki in experiment [1] of 0.41 nM. Besides, the ED50 with Mus musculus [2] was found to be 0.57 mg/kg. Moreover, in the experiment with Mus musculus [9], the inhibition in vivo at 2.5 mg/kg was determined as 62.5%.

For the compound `CN1C(=O)CN=C(c2ccccc2)c2cc(Cl)ccc21` [DIAZEPAM], the 50% effective dose (ED50) in the experiment listed under Mus musculus [4] is 0.15 mg/kg.

As for `CCOC(=O)c1cc2c(cn1)[nH]c1ccccc12`, the ED50 came to 0.46 mg/kg in the experiment on Mus musculus [2] and 1 mg/kg in the experiment on Mus musculus [3].

For `Cc1csc(-n2[nH]c3c(cnc4cc(C)ccc43)c2=O)c1`, the ED50 result in the experiment on Mus musculus [5] was “inactive”. The compound also yielded a Ki in experiment [1] of 0.48 nM. Also, the 50% effective dose (ED50) in the experiment on Mus musculus [2] came to 5.15 mg/kg.

For the compound `Cc1ccc2c(c1)ncc1c(=O)n(-c3ccc(C)s3)[nH]c12`, in experiment [1], the affinity, expressed as Ki, was 0.32 nM. Also, the ED50 in the experiment listed under Mus musculus [4] was found to be 0.16 mg/kg.

As for `CCc1ccc(-n2[nH]c3c(cnc4cc(C)ccc43)c2=O)s1`, affinity in [1] was put at a Ki of 1.02 nM. In addition, the 50% effective dose (ED50) in the experiment filed under Mus musculus [4] came out at 0.32 mg/kg.

In the case of `O=C1C2C=Nc3ccccc3C2=NN1c1ccccc1` (centres undefined) [CGS-8216], in the experiment with Mus musculus [5], the ED50 result was “inactive”. In the experiment with Mus musculus [2], the ED50 came to 0.2 mg/kg.

Regarding `Cc1ccc2c(c1)ncc1c(=O)n(-c3ccsc3)[nH]c12`, in experiment [1], the Ki amounted to 0.73 nM. Further, the values for the ED50 with Mus musculus [2] and in the experiment on Mus musculus [3] were 0.14 mg/kg and 0.43 mg/kg, respectively.

The compound `O=C1C2C=Nc3ccccc3C2=NN1c1ccc(Cl)cc1` (centres undefined) [CGS-9896] had a 50% effective dose (ED50) in the experiment listed under Mus musculus [4] of 0.07 mg/kg.

A word on the Ki: it is the equilibrium dissociation constant of an inhibitor or competing ligand from its target. Read a low Ki as higher affinity. The term ED50 denotes the dose that gives a 50% effect, or the effect in half of the subjects. One may read the inhibition in vivo as the share of the control response that was lost under treatment.
